Experimental data as given in paper PMC5839514 (MedChemComm, 2017).
Read-outs that look alike come from different tables or passages of the source. Each block holds one compound with its values, some of them ahead of it.

Experiments:
[1] = Water solubility; assay type: physicochemical; conditions: for Water solubility of hydrochloride salt: hydrochloride salts
[2] = system: cyclin D1; experiment: Western blot of cyclin D1 in LS174T cells; assay type: cell-based; conditions: 300 nM
In short: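 LS174T colon cancer cells were exposed to test compound at 300 nM. Lysates were immunoblotted with antibodies against cyclin D1, p21Wif1/Cip1 and β-tubulin.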

[3] = system: cyclin-dependent kinase inhibitor p21^Wif1/Cip1; experiment: Western blot of p21^Wif1/Cip1 in LS174T cells; assay type: cell-based; conditions: 300 nM
[4] = system: LS174T colon cancer cells; experiment: Cell proliferation assay, LS174T colon cancer cells; assay type: cell-based; conditions: Table 3
In short: (§1)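 Cells were kept in RPMI or DMEM with 5% or 10% fetal bovine serum and 1% penicillin/streptomycin. They were plated at 3 × 10^4 cells per well in 12-well plates and treated with DMSO or test compound. After 4 days, cell number and viability were counted on a Vi-Cell viability analyzer. Inhibition is relative to DMSO.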

[5] = system: HT-29; experiment: Cell proliferation assay, HT-29 colon cancer cells; assay type: cell-based
In short: as §1

[6] = system: fibroblast HEL 299 cells; experiment: Cell proliferation assay, normal fibroblast HEL 299 cells; assay type: cell-based
In short: (§2)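 Cells were obtained from a university collaborator and grown in RPMI or DMEM with 5% or 10% fetal bovine serum plus 1% penicillin/streptomycin. The medium for each line is not specified. Cells were seeded at 3 × 10^4 per well and treated with test compound or DMSO. After 4 days, cell number and viability were counted on an automated cell viability analyzer.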

[7] = system: lung epithelial BEAS-2B; experiment: Cell proliferation assay, normal lung epithelial BEAS-2B cells; assay type: cell-based
In short: as §2

[8] = system: LS174T colon cancer cells; conditions: cited from earlier work; for Inhibition of proliferation (%) of LS174T cells: Table 1

Compound: CNc1ncc(C#Cc2c(F)cccc2F)c2ccccc12 [Compound 5nn, 4-((2,6-Difluorophenyl)ethynyl)-N-methylisoquinolin-1-amine]
Effect on cyclin D1 (western blot) [2]: inhibited cyclin D1
Effect on p21^Wif1/Cip1 (western blot) [3]: induced cyclin-dependent kinase inhibitor p21^Wif1/Cip1

Compound: N.N.[Cl][Pt][Cl] [Cisplatin]
Percentage inhibition of the proliferation of colon cancer cells ([4]; 1 μM): 24.2±5.6%
Percentage inhibition of the proliferation of colon cancer cells ([4]; 10 μM): 82.1±1.4%
Percentage inhibition of the proliferation of colon cancer cells ([5]; 1 μM): 4.4±5.9%
Percentage inhibition of the proliferation of colon cancer cells ([5]; 10 μM): 72.7±3.5%
Percentage inhibition of the proliferation of normal cells ([6]; 1 μM): 37.5±4.1%
Percentage inhibition of the proliferation of normal cells ([6]; 10 μM): 57.8±0.3%
Percentage inhibition of the proliferation of normal cells ([7]; 1 μM): 39.2±14.9%
Percentage inhibition of the proliferation of normal cells ([7]; 10 μM): 82.4±0.2%

Compound: CN(C)c1ccc(C#Cc2c(F)cccc2F)cc1 [Compound 2, 4-((2,6-difluorophenyl)ethynyl)-N,N-dimethylaniline]
Effect on cyclin D1 (western blot) [2]: inhibited cyclin D1
Effect on p21^Wif1/Cip1 (western blot) [3]: induced cyclin-dependent kinase inhibitor p21^Wif1/Cip1
Water solubility ([1]; parent compound): sparingly water-soluble
Inhibition of cell proliferation (%) of colon cancer LS174T cells ([8]; 30 nM, Table 2): 57±1.2%
Inhibition of proliferation (%) of LS174T cells ([8]; 100 nM): 85.2±0.5%
Inhibition of proliferation (%) of LS174T cells ([8]; 1 μM): 99.5±0.1%

Compound: CN(C)c1ncc(C#Cc2c(F)cccc2F)c2ccccc12 [Compound 5mm, 4-((2,6-Difluorophenyl)ethynyl)-N,N-dimethylisoquinolin-1-amine]
Effect on cyclin D1 (western blot) [2]: inhibited cyclin D1
Effect on p21^Wif1/Cip1 (western blot) [3]: induced cyclin-dependent kinase inhibitor p21^Wif1/Cip1

Next, values leading:

Water solubility of hydrochloride salt [1]: completely water-soluble
Compound: CN(C)c1ncc(C#Cc2c(F)cccc2F)c2ncccc12 [Compound 5pp, 8-((2,6-Difluorophenyl)ethynyl)-N,N-dimethyl-1,6-naphthyridin-5-amine]

Water solubility of hydrochloride salt [1]: completely water-soluble
Compound: CN1CCN(c2ncc(C#Cc3c(F)cccc3F)c3ccccc23)CC1.Cl [Compound 5oo, 4-((2,6-Difluorophenyl)ethynyl)-1-(4-methylpiperazin-1-yl)isoquinoline]
